The test system of series [1] is A2780. The series can be described thus: Synergistic antiproliferative activity against human A2780 cells assessed as combination index at ED90 measured after 72 hrs in presence of carboplatin by celltiter-glo assay. The class given is functional. A digest of the protocol: (§1)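 Cells were seeded at 2–3 × 10³ per well in RPMI 1640 with 10% FBS. At 24 h, MK-2206 and the partner drug were added simultaneously at constant concentration ratios spanning each agent's IC₅₀, for 72 h. Growth was read as cellular ATP by CellTiter-Glo. CI was taken from median-effect plots of each agent alone and in combination (Chou–Talalay), at ED₅₀, ED₇₅ and ED₉₀.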
(Cellular ATP, detected with luciferase, serves as a proxy for viable cell number.)

The subject of series [2] is HCC70. The series can be described thus: Synergistic antiproliferative activity against human HCC70 cells assessed as combination index at ED50 treated 24 hrs prior to lapatinib and measured after 72 hrs by celltiter-glo assay. The class given is functional. As to conditions: time 96 hrs.
The test system of series [3] is MDA-MB-468. The series can be described thus: Synergistic antiproliferative activity against human MDA-MB-468 cells assessed as combination index at ED50 treated 24 hrs prior to lapatinib and measured after 72 hrs by celltiter-glo assay. It counts as functional. The settings on record: time 96 hrs.
Series [4] can be described thus: Toxicity in human PC-3 cells xenografted CD1 nude mouse assessed as body weight loss at 120 mg/kg, po administered 3 times per week for 2 weeks starting 24 hrs post docetaxel treatment and measured on day 15. The class given is organism-based. The settings on record: in vivo, 360 h, time 15 day. The essentials:
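Male CD1-nude mice with s.c. PC-3 tumours (50% Matrigel/50% PBS, left flank), randomized at mean 0.2 cm³, n=5/group, treated from 25 d post-implant. Body weight monitored versus vehicle-only controls.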
For orientation: A xenograft is tissue or cells of one species grown in another, often human tumour cells in immunodeficient mice.

Series [5] relates to NCI-N87. The series can be described thus: Synergistic antiproliferative activity against human NCI-N87 cells assessed as combination index at ED90 treated 24 hrs prior to lapatinib and measured after 72 hrs by celltiter-glo assay. It counts as functional. As to conditions: time 96 hrs.
The test system of series [6] is HCC70. The series can be described thus: Synergistic antiproliferative activity against human HCC70 cells assessed as combination index at ED90 measured after 96 hrs in presence of lapatinib by celltiter-glo assay. It counts as functional.
Series [7] can be described thus: Toxicity in human NCI-H292 cells xenografted CD-1 mouse assessed as weight loss at 360 mg/kg, po administered once a week for 2 weeks starting 2 hrs post-erlotinib treatment and measured on day 16. It counts as organism-based. The settings on record: in vivo, 384 h, time 16 day. The essentials: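 Female CD1-nude mice bearing s.c. NCI-H292 tumours (cells in 50% Matrigel/50% PBS, left flank), randomized at mean 0.2 cm³, n=5/group. Body weight monitored; treatment period ended day 16.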

For a further series, the system named is NCI-H358. Briefly: Synergistic antiproliferative activity against human NCI-H358 cells assessed as combination index at ED90 measured after 72 hrs in presence of erlotinib by celltiter-glo assay. The class given is functional.
Series [8] has as its system MDA-MB-468. Briefly: Synergistic antiproliferative activity against lapatinib pretreated human MDA-MB-468 cells assessed as combination index at ED75 measured after 72 hrs by celltiter-glo assay. The class given is functional.
The next series deals with NCI-H1703. Briefly: Synergistic antiproliferative activity against human NCI-H1703 cells assessed as combination index at ED25 to ED90 measured after 72 hrs in presence of carboplatin by celltiter-glo assay. The class given is functional.
Another series deals with NCI-H1299. The series can be described thus: Antiproliferative activity against human NCI-H1299 cells assessed as reduction in cell proliferation measured after 72 hrs by celltiter-glo assay. It counts as functional, cell-based. As to conditions: NCI-H1299, 72 h. The essentials: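 Cells in RPMI 1640 with 10% heat-inactivated FBS at 37°C and 5% CO₂ were seeded at 2 to 3 × 10³ per well. […] Growth was read as cellular ATP by CellTiter-Glo.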

Series [9] has as its system HCC70. The series can be described thus: Synergistic antiproliferative activity against lapatinib pretreated human HCC70 cells assessed as combination index at ED90 measured after 72 hrs by celltiter-glo assay. It counts as functional.
Series [10] concerns A2780. Briefly: Synergistic antiproliferative activity against human A2780 cells assessed as combination index at ED50 measured after 72 hrs in presence of doxorubicin by celltiter-glo assay. It counts as functional. A digest of the protocol:
as §1

Series [11] in a line: Toxicity in human NCI-H292 cells xenografted CD-1 mouse assessed as weight loss at 120 mg/kg, po administered 3 times per week for 2 weeks starting 2 hrs post-erlotinib treatment and measured during compound dosing. It counts as organism-based. The settings on record: in vivo, 336 h. A digest of the protocol: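 NCI-H292 cells in 50% Matrigel/PBS injected s.c. into flank of female CD1-nude mice; dosing began after 2 wk at mean tumour 0.2 cm³, n = 5/group. […] Body weight and signs monitored; treatment ended day 16.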

Series [12] deals with MDA-MB-468. The series can be described thus: Synergistic antiproliferative activity against lapatinib pretreated human MDA-MB-468 cells assessed as combination index at ED90 measured after 72 hrs by celltiter-glo assay. It counts as functional.
The subject of another series is BT-20. The series can be described thus: Synergistic antiproliferative activity against human BT-20 cells assessed as combination index at ED75 measured after 72 hrs in presence of docetaxel by celltiter-glo assay. It counts as functional. A digest of the protocol:
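Cells grown in RPMI 1640 with 10% heat-inactivated FBS at 37°C, 5% CO₂. Seeded at 2 to 3 × 10³ per well; drugs added 24 h later. […] Viability read as cellular ATP by CellTiter-Glo. CI calculated by Chou–Talalay from median-effect plots at ED50, ED75 and ED90.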

For a further series, the system named is BT-474. Briefly: Synergistic antiproliferative activity against human BT-474 cells assessed as combination index at ED50 preincubated for 24 hrs followed by compound washout and subsequent docetaxel addition and measured after 72 hrs by celltiter-glo assay. It counts as functional. The essentials: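 Sequential schedule. Cells were seeded at 2 to 3 × 10³ per well in RPMI 1640 with 10% FBS and dosed 24 h after plating. They were exposed to the Akt inhibitor for 24 h, washed free of it, then given docetaxel for a further 72 h. Fixed concentration ratios spanned each agent's IC₅₀. ATP was read by CellTiter-Glo, and Chou–Talalay CI was calculated at ED50, ED75 and ED90.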

For series [13], the target named is RAC-alpha serine/threonine-protein kinase (Homo sapiens) (UniProt P31749). Briefly: Inhibition of AKT in human A-431 cells assessed as reduction in AKT phosphorylation at S473 residue at 5 umol/L measured after 5 hrs in presence of erlotinib by Western blot analysis. It counts as cell-based. The settings on record: dose 5.0 µmol/L. A digest of the protocol:
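Cells were lysed in Tris-HCl pH 7.5, 150 mM NaCl, 1% Triton X-100 with protease and phosphatase inhibitors. Lysates were run on SDS-PAGE, transferred to nitrocellulose and probed with phospho-specific antibodies.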

Series [14] concerns MDA-MB-468. Briefly: Synergistic antiproliferative activity against lapatinib pretreated human MDA-MB-468 cells assessed as combination index at ED50 measured after 72 hrs by celltiter-glo assay. It counts as functional.
The next series deals with SK-OV-3. Briefly: Synergistic antiproliferative activity against lapatinib pretreated human SK-OV-3 cells assessed as combination index at ED75 measured after 72 hrs by celltiter-glo assay. It counts as functional.
The subject of another series is SK-BR-3. The series can be described thus: Synergistic antiproliferative activity against lapatinib pretreated human SK-BR-3 cells assessed as combination index at ED75 measured after 72 hrs by celltiter-glo assay. The class given is functional.
The subject of series [15] is NCI-N87. The series can be described thus: Synergistic antiproliferative activity against human NCI-N87 cells assessed as combination index at ED75 measured after 96 hrs in presence of lapatinib by celltiter-glo assay. It counts as functional.
The next series concerns HCC1954. The series can be described thus: Synergistic antiproliferative activity against human HCC1954 cells assessed as combination index at ED75 treated 24 hrs prior to lapatinib and measured after 72 hrs by celltiter-glo assay. As to conditions: time 96 hrs. The class given is functional.

Activity calls are given as the source filed them. No cut-off for these calls is given here.

Sequence of RAC-alpha serine/threonine-protein kinase (Homo sapiens) (P31749 whole entry): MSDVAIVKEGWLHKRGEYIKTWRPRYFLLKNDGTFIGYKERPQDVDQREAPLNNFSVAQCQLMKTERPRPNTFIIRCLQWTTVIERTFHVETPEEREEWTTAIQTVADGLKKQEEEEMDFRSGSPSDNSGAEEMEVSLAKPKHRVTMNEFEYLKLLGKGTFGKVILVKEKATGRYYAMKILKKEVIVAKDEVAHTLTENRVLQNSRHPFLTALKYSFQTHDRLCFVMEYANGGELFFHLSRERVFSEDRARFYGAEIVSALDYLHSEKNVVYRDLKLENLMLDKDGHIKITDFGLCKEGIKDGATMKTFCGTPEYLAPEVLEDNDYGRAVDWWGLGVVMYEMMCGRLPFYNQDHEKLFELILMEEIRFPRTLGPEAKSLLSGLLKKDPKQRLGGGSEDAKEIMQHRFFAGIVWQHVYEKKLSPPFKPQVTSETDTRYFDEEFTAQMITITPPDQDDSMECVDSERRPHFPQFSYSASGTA

For `Cl.NC1(c2ccc(-c3nc4ccn5c(=O)[nH]nc5c4cc3-c3ccccc3)cc2)CCC1`, the CI90 with A2780 [1] is listed as 0.38; in the series with NCI-N87 [5], 0.18; in the series on HCC70 [6], 0.18; with NCI-H358, 0.08; in the series with HCC70 [9], 0.18; in the series with MDA-MB-468 [12] it was 0.18. Besides, the CI50 worked out at 0.18 with HCC70 [2]; 0.18 in the series with MDA-MB-468 [3]; 0.7 with A2780 [10]; 1.6 with BT-474; 0.18 with MDA-MB-468 [14]. Also, the Activity entry is “Non-Toxic” in [4], “Non-Toxic” in series [7] and “Toxic” in [11]. Besides, the CI75 with MDA-MB-468 [8] is given as 0.18; in the series on BT-20 it was 0.7; in the series on SK-OV-3 it was 0.18; with SK-BR-3, 0.18; with NCI-N87 [15], 0.18; in the series on HCC1954, 0.18. Further, the CI in the series on NCI-H1703 was 0.53. Besides, the half-inhibitory concentration (IC50) (as a rule, the midpoint of a concentration-inhibition curve) in the series with NCI-H1299 is 27 µM. Also, the inhibition result in [13] was “Active”.

The record behind these values is ChEMBL document CHEMBL5705892, “MK-2206, an allosteric Akt inhibitor, enhances antitumor efficacy by standard chemotherapeutic agents or molecular targeted drugs in vitro and in vivo” (Mol Cancer Ther, 2010).
